From PubChem
hIAP inh – human IAP inhibition; AID 2544; actives 0.12% (n = 330,000); purified IAP, CDP-Star luminescence, 30 min; inhibition, % at 10 µM; P09923;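 active = inhibition reaching a set limit with compound at 10 µM in the primary screen, cut at about 35% in these data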;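 also: plate controls were DMSO wells with enzyme for no effect and no-enzyme buffer wells for full effect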
Target sequence (P09923 whole entry, looked up): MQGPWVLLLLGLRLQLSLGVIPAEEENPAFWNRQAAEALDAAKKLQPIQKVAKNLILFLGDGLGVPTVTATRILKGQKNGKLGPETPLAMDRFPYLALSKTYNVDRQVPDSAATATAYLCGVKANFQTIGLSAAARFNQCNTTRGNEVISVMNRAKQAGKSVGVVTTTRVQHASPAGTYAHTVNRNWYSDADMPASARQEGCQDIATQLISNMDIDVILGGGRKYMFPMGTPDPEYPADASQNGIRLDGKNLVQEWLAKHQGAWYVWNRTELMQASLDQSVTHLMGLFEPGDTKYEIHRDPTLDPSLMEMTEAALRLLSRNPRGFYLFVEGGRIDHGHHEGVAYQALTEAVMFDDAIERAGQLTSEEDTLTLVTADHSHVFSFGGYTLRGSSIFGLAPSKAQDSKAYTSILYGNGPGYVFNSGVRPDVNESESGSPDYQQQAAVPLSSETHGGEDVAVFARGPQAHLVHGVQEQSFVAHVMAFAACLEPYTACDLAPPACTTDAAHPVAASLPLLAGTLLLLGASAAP
mIAP block – mouse IAP inhibition. purified mouse IAP, CDP-Star luminescence, 30 min. actives 0.2% (n = 330,000). AID 2806. inhibition, % at 10 µM;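 active = inhibition of at least 40% at 10 µM in the primary screen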;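 also: plate controls were DMSO with enzyme for no effect and no enzyme wells for full effect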
mIAP act – increases mouse intestinal alkaline phosphatase activity; AID 2805; muIAP, CDP-Star luminescence, 30 min; stronger effect = higher value; 1 = vehicle-only enzyme signal, 0 = enzyme-free wells; actives 0.24% (n = 330,000); activation factor at 10 µM;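 active = activation factor of at least 2 at 20 µM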
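Assay system: mouse IAP enzyme; Reagent: CDP-Star chemiluminescent phosphatase substrate; Compound: DMSO-dissolved test compounds; Incubation: 30 min, room temperature; Technique: luminescence from enzymatic CDP-Star hydrolysis; Controls: DMSO-only wells and no-enzyme negative control.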
hIAP act – increases human intestinal alkaline phosphatase activity | purified human IAP, CDP-Star luminescence, 30 min; stronger effect = higher value; 1 = vehicle-only enzyme, 0 = enzyme-free background | AID 2524 | activation factor at 10 µM | actives 0.16% (n = 330,000) | P09923;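 active = activation factor of the enzyme at least 2-fold when tested at 20 µM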
bIAP act – increases bovine intestinal alkaline phosphatase activity | purified bovine IAP, CDP-star luminescence, 30 min; stronger effect = higher value; fold of DMSO-control signal, blank-subtracted | activation factor at 20 µM | actives 0.17% (n = 200,000) | AID 1016;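 active = activation factor of 2 or more at 20 µM, a signal rise over negative controls twice the positive control's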
bIAP inhibitor – blocks bovine intestinal alkaline phosphatase activity | purified bovine IAP, CDP-star luminescence, 30 min | inhibition, % at 20 µM | 190,000 tested, under 10 active | AID 1019;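 active = over 50% inhibition of intestinal alkaline phosphatase at 20 µM in the single-dose screen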
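System: Purified bovine intestinal alkaline phosphatase (IAP) enzyme | Input: IAP diluted 1/65,000,000 in the well | Also added: CDP-star chemiluminescent phosphatase substrate, 30 µM final | Dosing: 20 µM single dose | Times: Enzyme reaction for 30 min at room temperature | Detection: Luminescence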
* = called active by the depositor. An excerpt weighted towards active compounds, which were near 0.79% of everything screened.

What do the screens show for `CC(C)c1ccc(NC(=S)NCc2ccc3c(c2)OCO3)cc1`?
hIAP inh: -7.7; mIAP block: -152.0; mIAP act: 2.52*; hIAP act: 1.08; bIAP act: 0.9; bIAP inhibitor: 6.7

What do the screens show for `COc1ccc(/C=C(\C#N)C(=O)Nc2cccc3ncccc23)cc1OC`?
hIAP inh: -15.4; mIAP block: -13.8; mIAP act: 1.14; hIAP act: 1.15

Results for Cc1ccc(SCCNC(=S)Nc2ccccc2)cc1 ?
hIAP inh: -27.2; mIAP block: -115.3; mIAP act: 2.15*; hIAP act: 1.27; bIAP act: 0.6; bIAP inhibitor: 37.1

How did O=C(COC(=O)Cn1cc(C(F)(F)F)ccc1=O)NCc1ccccc1 do in these assays?
hIAP inh: 0.5; mIAP block: 0.2; mIAP act: 0.998; hIAP act: 0.995

Results for FC(F)(F)Sc1ccc(NC(=S)NCc2ccccc2)cc1 ?
hIAP inh: 0.1; mIAP block: -132.2; mIAP act: 2.32*; hIAP act: 0.999

What do the screens show for `CCOc1ccc2nc(NCCCNC(=O)c3cc(OC)c(OC)c(OC)c3)c(C#N)cc2c1`?
hIAP inh: -71.9; mIAP block: -100.9; mIAP act: 2.01*; hIAP act: 1.72

What do the screens show for `CCOC(=O)CSc1c(-c2ccc(Cl)cc2)[nH]c2ccccc12`?
hIAP inh: -3.7; mIAP block: 3.0; mIAP act: 0.97; hIAP act: 1.04; bIAP act: 0.9; bIAP inhibitor: 8.3

What do the screens show for `O=C(Nc1ccc(NC(=O)c2ccc(Cl)c(S(=O)(=O)N3CCOCC3)c2)cc1)c1ccccc1`?
hIAP inh: -15.1; mIAP block: -5.7; mIAP act: 1.06; hIAP act: 1.15

How did O=C1S/C(=C\C=C\c2ccco2)C(=O)N1c1ccccc1 do in these assays?
hIAP inh: 27.1; mIAP block: 75.5*; mIAP act: 0.245; hIAP act: 0.729; bIAP act: 1; bIAP inhibitor: 3.1

How did COc1ccc(NC(=O)Nc2ccc(Br)c(C)c2)cc1 do in these assays?
hIAP inh: -19.5; mIAP block: -106.1; mIAP act: 2.06*; hIAP act: 1.2; bIAP act: 1; bIAP inhibitor: 0.4

Results for CCOc1cc(S(=O)(=O)N2CCN=C2Cc2ccccc2)ccc1F ?
hIAP inh: -54.2; mIAP block: 3.6; mIAP act: 0.964; hIAP act: 1.54

Results for Cc1ccc(C)c(OCCC(=O)Nc2cccc(S(=O)(=O)N3CCCCC3)c2)c1 ?
hIAP inh: -1.9; mIAP block: -104.8; mIAP act: 2.05*; hIAP act: 1.02

Results for COc1ccc(OC)c(NC(=S)NCCCN2CCOCC2)c1 ?
hIAP inh: 1.1; mIAP block: -8.7; mIAP act: 1.09; hIAP act: 0.989; bIAP act: 2.4*; bIAP inhibitor: -140.2

Results for CN(C)c1ccc(N2C(=O)CSC2=S)cc1 ?
hIAP inh: 10.2; mIAP block: 46.8*; mIAP act: 0.532; hIAP act: 0.898; bIAP act: 0.9; bIAP inhibitor: 8.2

Results for CCCCCCCCC(=O)NC(NC(=S)N1CCOCC1)C(Cl)(Cl)Cl (stereo not given) ?
hIAP inh: -73.1; mIAP block: -235.6; mIAP act: 3.36*; hIAP act: 1.73; bIAP act: 1; bIAP inhibitor: 4.9

What do the screens show for `Cc1cccc(NS(=O)(=O)c2cnc[nH]2)c1`?
hIAP inh: -23.0; mIAP block: 5.9; mIAP act: 0.941; hIAP act: 1.23; bIAP act: 2*; bIAP inhibitor: -95.8

How did O=C(N/N=C/c1cccc(O)c1)c1cc(-c2ccccc2)nc2ccccc12 do in these assays?
hIAP inh: -1.8; mIAP block: 13.2; mIAP act: 0.868; hIAP act: 1.02

Results for CCCCCCc1ccc(N2C[C@H](CCCCC)[C@@H](CC(=O)NCc3ccccc3)C2=O)cc1 ?
hIAP inh: 9.3; mIAP block: -134.2; mIAP act: 2.34*; hIAP act: 0.907

Results for Cc1ccc(NC(=O)Nc2ccc3c(c2)N(C)C(=O)CS3)cc1C ?
hIAP inh: -28.1; mIAP block: -208.9; mIAP act: 3.09*; hIAP act: 1.28; bIAP act: 1; bIAP inhibitor: -4.8

How did CC1CCN(C(C(=O)Nc2ccc3c(c2)OCO3)c2ccccc2)CC1 (stereo not given) do in these assays?
hIAP inh: 16.7; mIAP block: -18.5; mIAP act: 1.19; hIAP act: 0.833; bIAP act: 2.7*; bIAP inhibitor: -166.8

Results for COc1cccc(CNS(=O)(=O)c2cc3c4c(c2)CCN4C(=O)CC3)c1 ?
hIAP inh: -8.3; mIAP block: -4.6; mIAP act: 1.05; hIAP act: 1.08

Results for C[C@@H]1NC(=O)c2cc([N+](=O)[O-])cc(I)c2OCC[C@@H](C(=O)NC(CC(=O)O)C(N)=O)NC(=O)[C@H](CC(N)=O)NC1=O (stereo not given in full) ?
hIAP inh: 1.2; mIAP block: 44.7*; mIAP act: 0.553; hIAP act: 0.988; bIAP act: 1.2; bIAP inhibitor: -21.8

How did Cc1nn(Cc2ccc(Cl)cc2Cl)c(C)c1NC(=O)NC12CC3CC(CC(C3)C1)C2 do in these assays?
hIAP inh: 11.9; mIAP block: -111.6; mIAP act: 2.12*; hIAP act: 0.881; bIAP act: 1.3; bIAP inhibitor: -34.4

How did CCOC(=O)c1c(C)[nH]c(C(=O)N/N=C\c2ccccc2O)c1C do in these assays?
bIAP act: 1.2; bIAP inhibitor: -18.5

What do the screens show for `C/C(CC(=O)Nc1ccc2ccccc2c1)=N\NC(=O)c1cnccn1`?
hIAP inh: -8.9; mIAP block: 6.2; mIAP act: 0.938; hIAP act: 1.09; bIAP act: 0.9; bIAP inhibitor: 14.0
